Assay results: ChEMBL document CHEMBL4513216, “Probing the Open Global Health Chemical Diversity Library for Multistage-Active Starting Points for Next-Generation Antimalarials” (ACS Infect Dis, 2020)

Assay: Toxicity liver stage against HepG2, at 10uM
Format: cell-based
Set-up: test concentration 10 uM, cell line HepG2-A16-CD81EGFP
Details: human, HepG2-A16-CD81EGFP cells; read-out: INHIBITION
In short: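 Uninfected HepG2-A16-CD81EGFP cells, 3 × 10^3 per well, 1536-well, plated on prespotted compound at 10 μM final, parasite-free screening media added to match infected plates; puromycin 10 μM positive, DMSO 0.5% negative; run in parallel with 48 h PbLuc assay at 37 °C, 5% CO2; viability by CellTiter-Glo luminescence, normalized to controls.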

SMILES	cytotoxicity at 10 µM
CC(C)(C)c1cn2nc(N3CCCC3Cn3cccn3)sc2n1 (stereo unspecified)	-23.8%
O=C(CCc1ccsc1)N1CCC(N2CCNC2=O)CC1	-0.546%
COc1ccc(CCCN(C)C(=O)c2cc(Cl)c[nH]2)cc1OC	-1.24%
Cc1ccc2c(n1)N(CC(C)C)CCN(S(C)(=O)=O)C2	-65.7%
Cn1cccc1C(=O)N1CCc2ncnc(N3CCCC3)c2CC1	-1.31%
CN(C(=O)c1cc(F)ccc1F)[C@@H]1CC[C@@H](O)[C@@H]1O	-0.822%
OCCN1CCOC2(CCCN(c3ncc(F)cn3)C2)C1 (stereo unspecified)	5.98%
CC(C)N1CCc2[nH]nc(C(=O)N3CCOCC3)c2C1	-1.6%
O=C(NC(CN1CCCC1)c1ccccc1)c1c(O)cc(F)cc1F (stereo unspecified)	-2.3%
CC(C)CNC(=O)c1[nH]nc(C2CC2)c1Br	2.71%
COc1ccc(CNCC2CCN(CCO)CC2)cc1F	-3.71%
CN1C(=O)[C@@H]2CC[C@H]1CN(Cc1cccc(OCc3ccccn3)c1)C2	5.52%
CCn1ncnc1C(C)NC(=O)COc1ccc(Cl)cc1Cl (stereo unspecified)	2.8%
O=C(Cn1cc(C(=O)O)ccc1=O)NCc1ccc(F)cc1Cl	-0.581%
Cc1nn(C)c(C)c1NC(=O)CN1CCCC1c1noc(C2CC2)n1 (stereo unspecified)	-12.1%
CCOc1ncccc1NC(=O)NC1CCN(c2ncccn2)CC1	-33.3%
CC(C)c1noc(CCCC(=O)N2CCN(S(C)(=O)=O)CC2)n1	-15.7%
Cc1cc(-c2ccc(=O)n(CCNC(=O)C3CCCCC3)n2)c(C)o1	-3.73%
Cc1ccc(S(=O)(=O)Nc2ccc(-n3cccc3C(=O)O)c(C)c2)s1	6.15%
CC(C)Cn1ccc2c(NC(=O)c3n[nH]c4c3CCC4)cccc21	7.33%
Cc1cccc(-n2ncc3c2CCCC3NCc2cccc(O)c2)c1C (stereo unspecified)	3.11%
COCCN(C)Cc1ccc(OC)c(OC(F)F)c1	-5.5%
C1CC(CO[C@@H]2CC[C@H]3[C@H]2OCCN3CC2CCOCC2)CCO1	13.7%

SMILES	cytotoxicity at 10 µM
Cc1noc(COCC(=O)N2CCCC(c3nccs3)C2)n1 (stereo unspecified)	0.172%
Cc1nn(C)c(N2CCOCC2)c1CNC(C(N)=O)c1ccccc1 (stereo unspecified)	-6.86%
COCCN1CCN(C(=O)C(c2cccc(F)c2)N(C)C)CC1 (stereo unspecified)	9.63%
CCC[C@@H]1CN(Cc2cnc3c(S(C)(=O)=O)cnn3c2)C[C@H]1N(C)C	-2.12%
CN1CCCN(S(=O)(=O)c2cn(C)cn2)c2cc(F)ccc21	6.06%
Cc1cc(N[C@H](CO)c2ccccc2)n2nc(C)cc2n1	-1.58%
c1ccc(N2CCOC3(CCCN(c4nncs4)C3)C2)nc1 (stereo unspecified)	9.17%
CC(C)NC(=O)[C@@H]1CCO[C@@H]2CCN(c3ncccn3)C[C@H]21	-7.6%
CCNc1ncc(CN(CCN(C)C)Cc2ccc(C)s2)cn1	-46.1%
CNc1nc(N2CCC3(CCCNC3=O)C2)nc2c1CCC2 (stereo unspecified)	-4.95%
O=C(CCc1nnc(-c2ccsc2)o1)NCC1CCN(C2CC2)C1 (stereo unspecified)	-1.73%
Cc1cc(C(=O)NS(C)(=O)=O)ccc1I	6.85%
Cc1nc2ccccn2c1CN1C[C@@H](CN(C)C)[C@@H](CO)C1	0.743%
CCc1nn(C)c(CC)c1CNC(=O)Nc1cccc2c1CCN2C	-1.57%
CCn1cnnc1CNC(=O)N(C)Cc1ccc(Cl)cc1Cl	-17.7%
Cn1ccnc1CNC(=O)c1cncc(C2CCNCC2)n1	1.81%
COCCN1CCC2(COCc3cnc(N4CCOCC4)nc32)C1 (stereo unspecified)	11.6%
CNC(=O)[C@@H]1C[C@@H](NC(=O)Cc2cccs2)CN1C1CCOCC1	2.7%
O=C(Cc1cccc(F)c1)NCCNCc1ccc2c(c1)CCO2	-12.5%
CN(C)c1cccc(C(=O)N2CCn3c(nnc3C3CC3)C2)c1	0.7%
CCn1cc(SCC(=O)N2CCCC(O)(CO)C2)c2ccccc21 (stereo unspecified)	6.37%
N#Cc1ccc(N2CCC(OC3CCOCC3)CC2)cc1Cl	1%
Cc1nc(-c2ccc(S(=O)(=O)N3CCC4(CC3)OCCO4)cc2)co1	1.69%

SMILES	cytotoxicity at 10 µM
c1cncc(Cc2nnc3n2CCN(CC2CCCNC2)CC3)c1 (stereo unspecified)	2.1%
CC(O)CN(C)S(=O)(=O)c1ccc(C#N)cc1F (stereo unspecified)	-6.67%
COCc1ccc(CNc2cnn(C(C)(C)C)c(=O)c2Cl)cc1	60.9%
CCC(C)(CC(=O)OC)NCc1c(C)noc1C (stereo unspecified)	-3.19%
c1ccc(N2CCCC3(CCN(Cc4ccsc4)C3)C2)nc1 (stereo unspecified)	-14%
FC(F)(F)c1ccnc(N2CCCCCC2)c1	3.02%
CO[C@H]1CN(C(=O)c2ccc[nH]2)[C@@H]2COC[C@H]12	-6.04%
Cc1csc(C(C)(C)NCc2ncc(-c3ccccc3)o2)n1	7.95%
Cn1ccnc1C1(O)CCN(C(=O)Cc2ccccc2)CC1	5.09%
c1coc(-c2nc(CN3CCCC(Cn4cncn4)C3)cs2)c1 (stereo unspecified)	-12%
O=S(=O)(C1CC1)N1CCO[C@@H]2CN(Cc3ccco3)C[C@@H]2C1	-140%
Cc1cccc(CN2Cc3nccn3CC(CN3CCOCC3)C2)c1 (stereo unspecified)	-75.2%
O=C(Nc1cccs1)NC(CCCO)c1ccccc1 (stereo unspecified)	9.18%
CC(C)c1ccnc(N[C@H]2COC[C@@H]2N2CCCC2)n1	-4.48%
CN(CC(=O)NCC(O)c1cccc(F)c1)C(=O)OC(C)(C)C (stereo unspecified)	1.2%
CS(=O)(=O)c1ccc(CC(=O)N2CCN3CCNC(=O)C3C2)cc1 (stereo unspecified)	-3.34%
O=S1(=O)NC(c2ccnc(N3CCCC3)n2)=Nc2ccccc21	12.8%
CN(C)CCNC(=O)c1nc2c(o1)CN(C(=O)c1cccnc1)C2	0.109%
CC(C)CCNC(=O)CNC(=O)N1CCc2c([nH]c3ccc(Cl)cc23)C1	6.73%
Fc1cccc(CNc2cncc(-n3cccn3)n2)c1	0.959%
O=C(NCCc1cccs1)[C@]12COC[C@H]1CN(Cc1ccncc1)C2	-114%
Cc1nn(C)c(C)c1C(C)NC(=O)Nc1cccnc1N1CCCC1 (stereo unspecified)	-6.88%
NC(=O)c1cc(C2CCCN(CCc3ccc4c(c3)CCO4)C2)n[nH]1 (stereo unspecified)	-1.92%

SMILES	cytotoxicity at 10 µM
Cc1occc1C(=O)N1CCc2c(COCC3CC3)cncc2C1	-0.799%
O=C(O)c1cn(CC2CCCN(c3cnc4ccccc4n3)C2)nn1 (stereo unspecified)	1.57%
O=C1OCCN1CCOc1nc(-c2ccccc2Cl)no1	-11.3%
CC(C)c1nnc2n1CCN(C(=O)c1ccc(N(C)C)nn1)C2	-9.86%
CC(C)C(=O)N1CCc2c(CN(C)Cc3ccco3)cncc2C1	-5.69%
CN1CC(=O)N(c2ccccc2)Cc2c(NC3CC3)ncnc21	6.86%
NCC1CCCCN1C(=O)Cc1cccc(Cl)c1 (stereo unspecified)	-5.36%
CCOc1ccccc1CN(CC)Cc1ccc(S(=O)(=O)NC)cc1	-0.943%
CCOCCn1nc(C)cc1C(=O)N1CCCC[C@H](N(C)C)C1	-3.68%
Cc1ccc(C(=O)N2CCOCC2)cc1NCc1ccsc1	-6.96%
CNC(=O)c1cc2c(nc1NCC1CC1)CCN(CC1CC1)CC2	0.864%
Cc1cc(C)n(CC(=O)N2CCCCC2CCN(C)C)c(=O)n1 (stereo unspecified)	-14.7%
OCC1N(Cc2ccc(F)cc2)C2CCC1(O)CC2 (stereo unspecified)	8.05%
CC(O)CNC(=O)c1nc(Cc2c(Cl)cccc2Cl)no1 (stereo unspecified)	3%
OCCCN1CCCC1c1cccc(Br)c1 (stereo unspecified)	5.71%
CN1CCCC(c2nccnc2-c2cccc(C(F)(F)F)c2)C1 (stereo unspecified)	7.75%
CC(=O)Nc1ccc(Cl)c(C(=O)N(C)C(C)c2ccncn2)c1 (stereo unspecified)	-42.6%
CN(C)C(=O)N1CCN(C(=O)c2ccccc2)CC2(CNC(=O)C2)C1 (stereo unspecified)	7.19%
c1cncc(CN2CCCC3(COCCN(c4cnccn4)C3)C2)c1 (stereo unspecified)	-0.0653%
CC(C)n1cc(-n2cc3nc(N4CCOCC4)[nH]cc-3c2=O)cn1	4.48%
CCn1cc(S(=O)(=O)NCC(c2ccccc2)N2CCOCC2)c(C)n1 (stereo unspecified)	2.76%
Cc1ccc2cc(CNCCCO)c(=O)[nH]c2c1	0.127%
Cc1nc(CN[C@H]2CCCN(C(=O)OC(C)(C)C)C2)cs1	0.577%

SMILES	cytotoxicity at 10 µM
COC(=O)N1CCCC(NC(=O)NCc2ccc(C)nc2)C1 (stereo unspecified)	-4.73%
Cc1cccc(CN2CCS(=O)(=O)[C@@H]3CCN(S(C)(=O)=O)CC[C@@H]32)n1	-3.34%
CCC(C)(NCC(=O)NC(C)C)c1nc(C)cs1 (stereo unspecified)	-2.06%
Cn1cnc2cc(CCC(=O)Nc3n[nH]c(C4CC4)n3)ccc21	5.21%
CN1CCOC[C@H]1c1nc(C(C)(C)C)c[nH]1	5.08%
CC(C)Sc1ncccc1C(=O)NCc1ccc(O)cc1	-3.29%
CC(C(=O)NCC1(c2c(F)cccc2F)CCCC1)S(C)(=O)=O (stereo unspecified)	8.14%
COCCN(Cc1coc(-c2ccc(OC)cc2)n1)C1CC1	2.1%
CCN1CCC12CCN(C(=O)c1ccsc1)C2 (stereo unspecified)	-148%
O=C(NCc1ccco1)[C@H]1C[C@@H]2CCN(c3cccc(F)c3)C[C@H]2O1	8.68%
CCc1ncc(C(=O)N(C)C2Cc3ccccc3C2)cn1	-1.05%
CC(CN1CCC(CCO)CC1)n1cnc2ccccc21 (stereo unspecified)	5.34%
CC(O)CN1CCC(CNCCOCC(F)(F)F)CC1 (stereo unspecified)	4.91%
Cc1csc(C2CCCN(C(=O)c3c(C)nn4cccnc34)C2)n1 (stereo unspecified)	-10.4%
O=C1O[C@@H]2CN(S(=O)(=O)N3CCCC3)C[C@@H]2N1CCc1cccc(Cl)c1	-2.9%
CCOCC1CN(Cc2cccc(C#N)c2)Cc2nccn2C1 (stereo unspecified)	-8.22%
CCc1noc(C)c1C(=O)N1CCCC1Cn1nc(C)cc1C (stereo unspecified)	-5.48%
CCc1nccn1CCNC1CCN(c2nc3ccc(Cl)cc3s2)CC1	28.8%
CN(Cc1cccs1)C(=O)CN1CCCCC1Cn1cncn1 (stereo unspecified)	8.97%
